Experimental data as given in ChEMBL document CHEMBL1127428, “Studies of the active conformation of a novel series of benzamide dopamine D2 agonists” (J Med Chem, 1994).
Activity calls are given as the source filed them. The calls are words filed in the database; no cut-off is given here.

How the values were obtained:
Mus musculus [1] = test: Tested for the inhibition of Spontaneous locomotor activity; Not active, ED50 > 30 mg/kg; format: functional, organism-based; design: dose 30 mg/kg
In short: (§1)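 Mice dosed ip, then immediately tested for 1 h of exploratory locomotion in darkened cylindrical photobeam chambers. Activity expressed as percent of vehicle-treated animals. ED50 (95% confidence range) derived from three to six doses, 6–18 animals per dose.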

D(2) dopamine receptor [2] = molecular target: D(2) dopamine receptor (Homo sapiens, UniProt P14416); test: In vitro inhibition of forskolin-stimulated cAMP accumulation in GH4C1 cells transfected with the human Dopamine D2 receptor; format: functional, cell-based, GH4-C1
D(2) dopamine receptor [3] = molecular target: D(2) dopamine receptor (Rattus norvegicus, UniProt P61169); test: Binding affinity towards Dopamine D2 receptor from rat striatal membranes, using [3H]- spiperone as radioligand
In short: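 Displacement of [3H]spiperone (0.2 nM, final) from rat striatal membranes; nonspecific binding defined with (+)-butaclamol (1 μM). Four to six concentrations, each run in triplicate; IC50 obtained by nonlinear regression.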

[4] = (§2) Tested in vitro for intrinsic activity relative to quinpirole
In short: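 Human D2 receptor (long form) expressed by transfection in GH4C1 cells. Agonism was read as inhibition of forskolin-stimulated cAMP accumulation. Intrinsic activity was the maximal response expressed relative to the maximal response of the full D2 agonist quinpirole.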

[5] = as §2
In short: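 GH4C1 cells transfected with human D2 receptor (long form); agonism read as inhibition of forskolin-stimulated cAMP accumulation. Intrinsic activity = maximal response relative to the full D2 agonist quinpirole (set at 1.0).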

Mus musculus [6] = organism: Mus musculus; test: Tested for the inhibition of Spontaneous locomotor activity; format: functional; in short: as §1

Chain of D(2) dopamine receptor (Homo sapiens, UniProt P14416) (P14416 whole entry): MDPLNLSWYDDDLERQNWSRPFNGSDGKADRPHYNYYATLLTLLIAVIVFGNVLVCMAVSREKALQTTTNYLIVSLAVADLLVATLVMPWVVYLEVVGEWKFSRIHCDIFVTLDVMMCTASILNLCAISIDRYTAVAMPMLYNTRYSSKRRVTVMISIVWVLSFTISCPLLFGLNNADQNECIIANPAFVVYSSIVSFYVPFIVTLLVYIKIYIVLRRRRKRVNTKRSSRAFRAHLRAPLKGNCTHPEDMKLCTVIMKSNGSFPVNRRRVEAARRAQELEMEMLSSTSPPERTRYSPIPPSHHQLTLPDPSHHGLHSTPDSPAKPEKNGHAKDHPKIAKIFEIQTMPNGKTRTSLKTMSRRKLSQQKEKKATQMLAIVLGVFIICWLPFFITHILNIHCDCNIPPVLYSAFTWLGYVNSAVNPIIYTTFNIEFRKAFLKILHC
Chain of D(2) dopamine receptor (Rattus norvegicus, UniProt P61169) (P61169 whole entry): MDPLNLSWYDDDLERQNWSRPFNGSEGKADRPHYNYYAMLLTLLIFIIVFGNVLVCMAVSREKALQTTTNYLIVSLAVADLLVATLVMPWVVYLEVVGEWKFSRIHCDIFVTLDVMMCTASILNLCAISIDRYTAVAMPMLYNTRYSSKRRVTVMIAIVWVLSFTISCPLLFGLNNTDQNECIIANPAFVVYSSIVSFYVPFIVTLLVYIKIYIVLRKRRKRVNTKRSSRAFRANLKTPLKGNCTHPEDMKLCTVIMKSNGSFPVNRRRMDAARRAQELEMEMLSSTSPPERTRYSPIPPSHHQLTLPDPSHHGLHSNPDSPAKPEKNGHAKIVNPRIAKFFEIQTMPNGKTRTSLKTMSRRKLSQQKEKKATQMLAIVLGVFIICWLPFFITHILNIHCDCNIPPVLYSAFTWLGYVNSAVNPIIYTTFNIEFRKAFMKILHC

Row | EC50 (D(2) dopamine receptor [2]) [µM] | IC50 (D(2) dopamine receptor [3]) [µM] | Intrinsic activity [5] | SMILES | ED50 (Mus musculus [1]) | Intrinsic activity [4] | ED50 (Mus musculus [6]) [mg/kg]
1 | > 1 | 7.1 |  | O=C(N[C@H]1CC[C@H]2C[C@H](N3CCN(c4ccccn4)CC3)CC[C@@H]2C1)c1ccccc1 | inactive |  | 
2 |  |  |  | CCCN1CCC[C@@H]2Cc3n[nH]cc3C[C@H]21 (single isomer, unassigned) [QUINPIROLE] |  | 1 | 
3 | 0.24 | 1.1 | 0.63 | O=C(N[C@H]1CC[C@H]2C[C@@H](N3CCN(c4ccccn4)CC3)CC[C@@H]2C1)c1ccccc1 |  |  | 6.9
4 | > 1 | 5.8 |  | O=C(N[C@@H]1CC[C@H]2C[C@H](N3CCN(c4ccccn4)CC3)CC[C@@H]2C1)c1ccccc1 |  |  | 14.3
5 | 0.0104 | 0.0727 | 0.98 | O=C(N[C@@H]1CC[C@H]2C[C@@H](N3CCN(c4ccccn4)CC3)CC[C@@H]2C1)c1ccccc1 |  |  | 0.1
6 | 0.0049 | 0.443 | 0.83 | O=C(N[C@H]1CC[C@H](CCN2CCN(c3ccccn3)CC2)CC1)c1ccccc1 |  |  | 0.16
